From ChEMBL document CHEMBL1134373, “A potent, nonpeptidyl 1H-quinolone antagonist for the gonadotropin-releasing hormone receptor” (J Med Chem, 2001)

Experiments:
[1] = Area under curve was determined after intravenous administration of a dose of 0.5 mg/kg; type: ADME, organism-based; set-up: dose 0.5 mg/kg, route intravenous; details: in vivo
Method in brief: (§1)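 Male rhesus monkeys received a single iv dose in ethanol/PEG400/saline (10/40/50, v/v/v) via the brachiocephalic vein. Femoral vein blood was drawn at 5, 15, 30 min and 1, 2, 4, 6, 8, 24 h. Plasma was extracted with ethyl acetate and assayed by LC/MS/MS against an internal standard (LOQ 2.0 ng/mL). AUC came from linear/log trapezoidal rule with extrapolation by Ct/λ; t1/2 = 0.693/λ; Clp = dose/AUC(0-∞).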

[2] = Area under curve was determined after intravenous administration of a dose of 3 mg/kg; type: ADME, organism-based; set-up: dose 3 mg/kg, route intravenous; details: in vivo; method in brief: as §1
[3] = Half life period was determined after intravenous administration of 0.5 mg/kg; type: ADME, organism-based; set-up: dose 0.5 mg/kg, route intravenous; details: in vivo; method in brief: as §1
[4] = Half life period was determined after intravenous administration of 3 mg/kg; type: ADME, organism-based; set-up: dose 3 mg/kg, route intravenous; details: in vivo; method in brief: as §1
[5] = Plasma clearance was determined fter intravenous administration of a dose of 0.5 mg/kg; type: ADME, organism-based; set-up: dose 0.5 mg/kg, route intravenous; details: read-out: ClP; method in brief: as §1
[6] = Plasma clearance was determined fter intravenous administration of a dose of 3 mg/kg; type: ADME, organism-based; set-up: dose 3 mg/kg, route intravenous; details: read-out: ClP; method in brief: as §1
[7] = biological target: T1, Gonadotropin-releasing hormone receptor (Rattus norvegicus, UniProt P30969); assay: In vitro inhibition of binding to GnRH receptor in rat
T1 sequence (P30969 whole entry): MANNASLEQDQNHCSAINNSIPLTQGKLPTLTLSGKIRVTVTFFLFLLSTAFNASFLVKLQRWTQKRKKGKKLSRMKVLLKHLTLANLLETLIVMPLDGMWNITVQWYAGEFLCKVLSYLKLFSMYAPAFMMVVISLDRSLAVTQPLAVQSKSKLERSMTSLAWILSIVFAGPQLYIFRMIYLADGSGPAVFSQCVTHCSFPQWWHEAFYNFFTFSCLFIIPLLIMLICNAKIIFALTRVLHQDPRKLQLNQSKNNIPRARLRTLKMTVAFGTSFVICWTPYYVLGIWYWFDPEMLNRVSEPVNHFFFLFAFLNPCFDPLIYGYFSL
Method in brief: (§2)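 Crude membranes came from rat pituitary (rat) or from CHO-K1 cells stably expressing human GnRH receptor (human). Competition was run against [125I-Tyr5]buserelin (1000 Ci/mmol) in 50 mM Tris-HCl pH 7.5 with 2 mM MgCl2 and 0.1% BSA. IC50 is the concentration giving 50% inhibition of specific binding.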

[8] = biological target: T1, Gonadotropin-releasing hormone receptor; assay: Functional antagonism at GnRH receptor in rat (PI turnover)
[9] = biological target: T2, Gonadotropin-releasing hormone receptor (Homo sapiens, UniProt P30968); assay: Functional antagonism at the human GnRH receptor (PI turnover)
T2 sequence (P30968 whole entry): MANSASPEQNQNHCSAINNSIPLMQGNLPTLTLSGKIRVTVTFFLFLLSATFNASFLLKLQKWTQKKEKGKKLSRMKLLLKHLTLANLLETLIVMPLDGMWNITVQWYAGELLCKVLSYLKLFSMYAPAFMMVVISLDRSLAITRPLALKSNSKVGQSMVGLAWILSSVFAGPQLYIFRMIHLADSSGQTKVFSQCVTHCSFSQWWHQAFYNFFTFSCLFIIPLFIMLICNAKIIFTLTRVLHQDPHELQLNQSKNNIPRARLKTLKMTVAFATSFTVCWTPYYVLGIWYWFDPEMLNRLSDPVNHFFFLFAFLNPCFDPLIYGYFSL
Method in brief: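 CHO cells stably expressing human GnRH receptor were labelled 48 h with 1 μCi [3H]inositol in inositol-free F12 with 10% dialyzed FBS. After washing with PBS containing 10 mM LiCl, cells were preincubated with graded compound for 2 h at 37 °C. 0.5 nM GnRH was then added for 60 min, followed by formic acid lysis. IC50 is inhibition of GnRH-stimulated PI hydrolysis.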

[10] = biological target: T2, Gonadotropin-releasing hormone receptor; assay: In vitro inhibition of binding to GnRH receptor in human; method in brief: as §2

AUC [1]: 303 ng·h/mL | AUC [2]: 1320 ng·h/mL | half-life [3]: 9.5 h | half-life [4]: 5 h | clearance [5]: 30 mL/min/kg | clearance [6]: 33 mL/min/kg | IC50 [7]: 4 nM | IC50 [8]: 81 nM | IC50 [9]: 1 nM | IC50 [10]: 0.44 nM
SMILES: Cc1cc(-c2c(OCC[C@@H]3CCN3)c3cc(C(=O)Nc4ccncn4)c(Cl)cc3[nH]c2=O)cc(C)c1C
